Calls of active or inactive are those of the source. The calls are words filed in the database; no cut-off is given here.
Columns and labels:
[1] = biological target: T1, Presenilin-1 (Homo sapiens, UniProt P49768); assay: Activation of wild-type human presenilin-1 stably overexpressed in CHO cells co-expressing wild-type human amyloid precursor protein assessed as amyloid beta 38 formation after 24 hrs by ELISA; assay type: cell-based
[2] = biological target: T2, Peroxisome proliferator-activated receptor gamma (Homo sapiens) (UniProt P37231); assay: Activation of human PPARgamma ligand binding domain expressed in COS7 cells by dual luciferase reporter gene assay relative to 1 uM pioglitazone; assay type: cell-based; details: COS-7
T2 sequence (whole entry): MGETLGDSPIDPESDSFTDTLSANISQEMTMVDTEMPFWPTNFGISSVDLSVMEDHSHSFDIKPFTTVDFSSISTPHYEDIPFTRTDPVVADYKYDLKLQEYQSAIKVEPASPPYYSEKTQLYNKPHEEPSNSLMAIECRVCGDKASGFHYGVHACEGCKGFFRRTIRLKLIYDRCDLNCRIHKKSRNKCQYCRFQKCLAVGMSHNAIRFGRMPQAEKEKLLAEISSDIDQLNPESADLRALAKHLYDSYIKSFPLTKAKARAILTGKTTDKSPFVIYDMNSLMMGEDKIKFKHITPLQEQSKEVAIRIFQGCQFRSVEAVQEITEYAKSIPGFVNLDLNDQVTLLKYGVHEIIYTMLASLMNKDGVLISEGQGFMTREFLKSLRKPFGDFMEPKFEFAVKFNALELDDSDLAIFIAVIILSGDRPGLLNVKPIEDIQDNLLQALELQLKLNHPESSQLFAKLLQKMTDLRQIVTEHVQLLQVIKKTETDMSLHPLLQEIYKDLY

[3] = biological target: T3, Prostaglandin G/H synthase 2 (Homo sapiens) (UniProt P35354); assay: Inhibition of human recombinant COX2-mediated 12-HHT formation assessed as remaining activity at 10 uM preincubated for 5 mins before arachidonic acid addition by HPLC analysis
T3 sequence (whole entry): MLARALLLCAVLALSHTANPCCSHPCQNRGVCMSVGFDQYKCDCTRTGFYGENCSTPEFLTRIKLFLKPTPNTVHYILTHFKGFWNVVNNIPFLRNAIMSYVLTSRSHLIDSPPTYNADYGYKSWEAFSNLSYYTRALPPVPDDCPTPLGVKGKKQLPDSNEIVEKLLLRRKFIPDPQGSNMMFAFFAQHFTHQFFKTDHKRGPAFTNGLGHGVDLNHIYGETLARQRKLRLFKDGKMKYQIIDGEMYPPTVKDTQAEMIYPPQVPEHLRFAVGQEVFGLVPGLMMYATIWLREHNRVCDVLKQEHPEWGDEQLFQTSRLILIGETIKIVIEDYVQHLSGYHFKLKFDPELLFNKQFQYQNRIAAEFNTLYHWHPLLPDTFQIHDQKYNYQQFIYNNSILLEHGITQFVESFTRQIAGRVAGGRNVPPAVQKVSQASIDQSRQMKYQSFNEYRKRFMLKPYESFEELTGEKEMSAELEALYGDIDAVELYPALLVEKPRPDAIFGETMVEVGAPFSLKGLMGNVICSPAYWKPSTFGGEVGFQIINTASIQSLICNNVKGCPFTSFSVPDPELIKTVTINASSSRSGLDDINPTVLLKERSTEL
How it was run: (§1)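 Cell-free enzyme assays. Data given either as IC50 or as remaining enzyme activity at 10 µM test concentration.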

[4] = biological target: T4, Peroxisome proliferator-activated receptor gamma (Homo sapiens, UniProt P37231); assay: Activation of human PPARgamma ligand binding domain expressed in COS7 cells by dual luciferase reporter gene assay; assay type: cell-based, COS-7
T4 sequence (P37231 whole entry): T2 sequence (whole entry)

[5] = biological target: T5, Polyunsaturated fatty acid 5-lipoxygenase (Homo sapiens, UniProt P09917); assay: Inhibition of 5-LO in human PMNL assessed as reduction in 5-LO product formation pre-incubated for 15 mins before addition of arachidonic acid substrate by HPLC analysis
T5 sequence (P09917 whole entry): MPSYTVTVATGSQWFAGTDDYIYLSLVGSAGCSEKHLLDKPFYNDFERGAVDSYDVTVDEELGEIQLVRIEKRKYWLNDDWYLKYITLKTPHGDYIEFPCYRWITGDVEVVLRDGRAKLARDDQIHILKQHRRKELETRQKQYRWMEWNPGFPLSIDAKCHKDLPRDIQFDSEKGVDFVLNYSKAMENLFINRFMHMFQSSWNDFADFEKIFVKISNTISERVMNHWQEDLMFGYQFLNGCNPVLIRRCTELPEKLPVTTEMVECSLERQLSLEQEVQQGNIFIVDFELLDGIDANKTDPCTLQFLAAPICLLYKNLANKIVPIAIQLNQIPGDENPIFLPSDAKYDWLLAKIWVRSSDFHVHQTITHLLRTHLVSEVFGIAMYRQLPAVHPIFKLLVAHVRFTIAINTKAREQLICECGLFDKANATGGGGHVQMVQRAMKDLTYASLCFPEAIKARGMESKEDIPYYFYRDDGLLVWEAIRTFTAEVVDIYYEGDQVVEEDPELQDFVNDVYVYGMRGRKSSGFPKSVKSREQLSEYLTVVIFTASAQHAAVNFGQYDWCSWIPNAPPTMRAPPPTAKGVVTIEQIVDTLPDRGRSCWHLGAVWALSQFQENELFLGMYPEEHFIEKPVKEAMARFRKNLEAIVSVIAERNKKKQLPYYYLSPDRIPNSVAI

[6] = biological target: T6, Prostaglandin E synthase (Homo sapiens, UniProt O14684); assay: Inhibition of mPGES-1-mediated PGE2 formation in interleukin-1beta-stimulated human A549 microsomal membranes preincubated for 15 mins before PGH2 addition by RP-HPLC analysis
T6 sequence (O14684 whole entry): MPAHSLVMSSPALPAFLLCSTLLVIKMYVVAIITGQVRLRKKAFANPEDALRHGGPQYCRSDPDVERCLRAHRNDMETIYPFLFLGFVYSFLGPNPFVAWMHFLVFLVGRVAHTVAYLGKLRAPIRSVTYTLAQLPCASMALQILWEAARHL

[7] = biological target: T1, Presenilin-1; assay: Inhibition of wild-type human presenilin-1 stably overexpressed in CHO cells co-expressing wild-type human amyloid precursor protein assessed as inhibition of amyloid beta 42 formation after 24 hrs by ELISA; assay type: cell-based
[8] = biological target: T7, Prostaglandin G/H synthase 1 (Ovis aries, UniProt P05979); assay: Inhibition of ovine COX1-mediated 12-HHT formation preincubated for 5 mins before arachidonic acid addition by HPLC analysis; how it was run: as §1
T7 sequence (P05979 whole entry): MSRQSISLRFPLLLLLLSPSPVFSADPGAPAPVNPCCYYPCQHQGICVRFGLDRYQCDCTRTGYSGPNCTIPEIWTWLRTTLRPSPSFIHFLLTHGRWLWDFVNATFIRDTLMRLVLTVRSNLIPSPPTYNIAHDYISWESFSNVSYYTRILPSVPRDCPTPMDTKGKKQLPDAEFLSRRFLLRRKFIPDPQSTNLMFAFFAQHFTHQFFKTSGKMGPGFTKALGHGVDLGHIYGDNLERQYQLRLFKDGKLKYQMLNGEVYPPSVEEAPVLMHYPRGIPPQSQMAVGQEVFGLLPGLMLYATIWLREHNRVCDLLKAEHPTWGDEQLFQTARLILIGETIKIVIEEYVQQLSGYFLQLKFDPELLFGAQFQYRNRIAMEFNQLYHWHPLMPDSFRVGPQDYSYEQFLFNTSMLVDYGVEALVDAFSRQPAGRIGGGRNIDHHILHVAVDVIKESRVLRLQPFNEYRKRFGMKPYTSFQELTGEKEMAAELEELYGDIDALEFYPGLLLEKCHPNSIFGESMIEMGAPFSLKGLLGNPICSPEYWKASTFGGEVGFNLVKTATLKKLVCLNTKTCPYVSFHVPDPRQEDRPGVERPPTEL

[9] = biological target: T8, Prostaglandin G/H synthase 2 (Homo sapiens, UniProt P35354); assay: Inhibition of human recombinant COX2-mediated 12-HHT formation preincubated for 5 mins before arachidonic acid addition by HPLC analysis; how it was run: as §1
T8 sequence (P35354 whole entry): T3 sequence (whole entry)

[10] = biological target: T9, Prostaglandin G/H synthase 1 (Ovis aries) (UniProt P05979); assay: Inhibition of ovine COX1-mediated 12-HHT formation assessed as remaining activity at 10 uM preincubated for 5 mins before arachidonic acid addition by HPLC analysis; how it was run: as §1
T9 sequence (whole entry): T7 sequence (P05979 whole entry)

[11] = biological target: T2, Peroxisome proliferator-activated receptor gamma (Homo sapiens); assay: Activation of human PPARgamma ligand binding domain expressed in COS7 cells at 10 uM by dual luciferase reporter gene assay; assay type: cell-based; details: COS-7

Row | EC50 [1] [µM] | max activation [2] | Activity [3] [%] | EC50 ([4]; read-out: EC50) [µM] | IC50 ([5]; read-out: IC50) [µM] | IC50 [6] [µM] | IC50 [7] [µM] | IC50 [8] [µM] | IC50 [9] [µM] | Activity [10] [%] | EC50 ([4]; cos-7) | IC50 [5] | Activity [11] [%] | Structure (SMILES)
1 | 13.8 | 76% | 84.2 | 5.17 | 0.5 | 4.9 | 7 | > 10 | > 10 | 78.4 |  |  |  | CCCC/C(=C\c1cc(OCc2ccc(F)cc2)ccc1OCc1ccc(C(F)(F)F)cc1)C(=O)O
2 | 23.2 | 120% |  | 2.56 | 2.3 |  | 32.1 |  |  |  |  |  |  | CCCC/C(=C\c1cc(OCc2cccnc2)ccc1OCc1ccc(C(F)(F)F)cc1)C(=O)O
3 | 3.2 |  |  |  |  |  | 11.9 |  |  |  | Not Active | Not Active |  | CCCC/C(=C\c1cc(OCc2ccc(-c3ccccc3)cc2)ccc1OCc1ccc(C(F)(F)F)cc1)C(=O)O
4 | 4.4 |  |  |  |  |  | 4.4 |  |  |  | Not Active | Not Active |  | CCCC/C(=C\c1cc(OCc2ccc(CCCC)cc2)ccc1OCc1ccc(C(F)(F)F)cc1)C(=O)O
5 | 1.1 |  |  |  |  | > 10 | 1.2 | > 10 | > 10 |  |  |  |  | CCCC/C(=C\c1cc(OCc2ccc(C(F)(F)F)cc2)ccc1OCc1ccc(C(F)(F)F)cc1)C(=O)O
6 | 14.1 | 108% | 84.8 | 11.7 | 0.55 | 5.6 | 19.3 | > 10 | > 10 | 86.6 |  |  |  | CCCC/C(=C\c1cc(OCc2ccccc2)ccc1OCc1ccc(C(F)(F)F)cc1)C(=O)O
7 | 3.2 | 56% | 73.3 | 2.11 | 0.3 | 1.6 | 2 | > 10 | > 10 | 59.4 |  |  |  | CCCC/C(=C\c1cc(OCc2ccc(Cl)c(Cl)c2)ccc1OCc1ccc(C(F)(F)F)cc1)C(=O)O
8 | 2.2 |  |  |  | 6.7 |  | 20.2 |  |  |  | Not Active |  |  | CCCC/C(=C\c1cc(OCc2ccc(-c3csc(C)n3)cc2)ccc1OCc1ccc(C(F)(F)F)cc1)C(=O)O
9 | 10.7 | inactive | 84.4 |  | 0.9 | > 10 | 2.3 | > 10 | > 10 | 73.5 | Not Active |  |  | CCCC/C(=C\c1cc(OCc2csc(-c3ccc(C(F)(F)F)cc3)n2)ccc1OCc1ccc(C(F)(F)F)cc1)C(=O)O
10 | 4.5 |  | 91.1 |  | 0.2 | 10 | 5 | > 10 | > 10 | 75.7 | Not Active |  |  | CCCC/C(=C\c1cc(OCc2ccc(Oc3ccccn3)cc2)ccc1OCc1ccc(C(F)(F)F)cc1)C(=O)O

Further lines, the compound ahead of its results:

Row | Structure (SMILES) | EC50 [1] [µM] | max activation [2] | Activity [3] [%] | EC50 ([4]; read-out: EC50) [µM] | IC50 ([5]; read-out: IC50) [µM] | IC50 [6] [µM] | IC50 [7] [µM] | IC50 [8] [µM] | IC50 [9] [µM] | Activity [10] [%] | EC50 ([4]; cos-7) | IC50 [5] | Activity [11] [%]
11 | CCCC/C(=C\c1cc(OCc2ccc(OCCN3CCOCC3)cc2)ccc1OCc1ccc(C(F)(F)F)cc1)C(=O)O | 0.97 | 66% | 95 | 3.77 | 0.9 | 8.7 | 2.2 | > 10 | > 10 | 91.3 |  |  | 
12 | CCCCC(Sc1nc(OCCc2ccccc2)cc(OCCc2ccccc2)n1)C(=O)O (centres undefined) | 11.3 | 61% |  |  |  |  | 22.8 |  |  |  |  |  | 
13 | CCCC/C(=C\c1cc(OC/C=C/c2ccccc2)ccc1OCc1ccc(C(F)(F)F)cc1)C(=O)O | 2.5 | 56% | 77.7 | 12.9 | 0.75 | 5 | 4.1 | > 10 | > 10 | 69.5 |  |  | 
14 | CCCC/C(=C\c1cc(OCC(c2ccccc2)c2ccccc2)ccc1OCc1ccc(C(F)(F)F)cc1)C(=O)O | 11.2 | 97% | 79.5 | 1.26 | 0.25 | > 10 | 11.4 | > 10 | > 10 | 61.1 |  |  | 
15 | CCCCC(Sc1nc(OCCC2CCCCC2)cc(OCCC2CCCCC2)n1)C(=O)O (centres undefined) | 4.6 | 71% |  |  |  |  | 5.1 |  |  |  |  |  | 
16 | CCCC/C(=C\c1cc(OCc2ccc(OCc3ccccc3)cc2)ccc1OCc1ccc(C(F)(F)F)cc1)C(=O)O | 1.8 |  |  |  |  |  | 8.5 |  |  |  | Not Active | Not Active | 
17 | CCCC/C(=C\c1cc(Oc2ccccc2)ccc1OCc1ccc(C(F)(F)F)cc1)C(=O)O | 15.6 | 76% |  | 0.72 | 2.1 |  | 14.9 |  |  |  |  |  | 
18 | CCCC/C(=C\c1cc(O)ccc1OCc1ccc(C(F)(F)F)cc1)C(=O)O | > 40 |  |  |  |  |  | > 40 |  |  |  |  | Not Active | 48
19 | CCCC/C(=C\c1cc(-c2ccccc2)ccc1OCc1ccc(C(F)(F)F)cc1)C(=O)O | 12 |  |  |  | 5.7 |  | 11.9 |  |  |  |  |  | 26
